Experiment [1] has as its system NCI-H1975. The experiment can be described thus: Antiproliferative activity against human NCI-H1975 cells incubated for 72 hrs by MTT assay. The experiment is classed as functional, cell-based. The following applies: NCI-H1975, 72 h. For orientation: Formazan colour is commonly taken as a measure of viable cells.
In experiment [2] the test system is A-431. Description: Antiproliferative activity against human A431 cells incubated for 72 hrs by MTT assay. The experiment is classed as functional, cell-based. The following applies: A-431, 72 h.
For experiment [3], the system named is SK-BR-3. Description: Antiproliferation activity against human SK-BR-3 cells incubated for 72 hrs by MTT assay. The experiment is classed as functional, cell-based. The note with it: SK-BR-3, 72 h. An outline of the steps: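 MTT assay. About 0.5–1 × 10⁴ cells/well were pre-incubated 12 h at 37 °C in 5% CO₂, then exposed to a concentration series of compound for 72 h. Formazan was dissolved in DMSO and absorbance read at 490 nm. Three wells per condition, three independent experiments. IC50 is the mean ± SD from the dose-response curves.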

Experiment [4] relates to NCI-H838. Description: Antiproliferation activity against human NCI-H838 cells incubated for 72 hrs by MTT assay. The experiment is classed as functional, cell-based. The following applies: NCI-H838, 72 h.
Experiment [5] relates to A549. Description: Antiproliferative activity against human A549 cells incubated for 72 hrs by MTT assay. The following applies: A549, 72 h. Format: functional, cell-based.
The target of experiment [6] is Receptor tyrosine-protein kinase erbB-2 (Homo sapiens, UniProt P04626). Description: Inhibition of HER2 (unknown origin) by mobility shift assay. An outline of the steps: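 In vitro kinase activity was measured by mobility shift assay, run by a contract provider.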
Sequence of Receptor tyrosine-protein kinase erbB-2 (P04626 whole entry): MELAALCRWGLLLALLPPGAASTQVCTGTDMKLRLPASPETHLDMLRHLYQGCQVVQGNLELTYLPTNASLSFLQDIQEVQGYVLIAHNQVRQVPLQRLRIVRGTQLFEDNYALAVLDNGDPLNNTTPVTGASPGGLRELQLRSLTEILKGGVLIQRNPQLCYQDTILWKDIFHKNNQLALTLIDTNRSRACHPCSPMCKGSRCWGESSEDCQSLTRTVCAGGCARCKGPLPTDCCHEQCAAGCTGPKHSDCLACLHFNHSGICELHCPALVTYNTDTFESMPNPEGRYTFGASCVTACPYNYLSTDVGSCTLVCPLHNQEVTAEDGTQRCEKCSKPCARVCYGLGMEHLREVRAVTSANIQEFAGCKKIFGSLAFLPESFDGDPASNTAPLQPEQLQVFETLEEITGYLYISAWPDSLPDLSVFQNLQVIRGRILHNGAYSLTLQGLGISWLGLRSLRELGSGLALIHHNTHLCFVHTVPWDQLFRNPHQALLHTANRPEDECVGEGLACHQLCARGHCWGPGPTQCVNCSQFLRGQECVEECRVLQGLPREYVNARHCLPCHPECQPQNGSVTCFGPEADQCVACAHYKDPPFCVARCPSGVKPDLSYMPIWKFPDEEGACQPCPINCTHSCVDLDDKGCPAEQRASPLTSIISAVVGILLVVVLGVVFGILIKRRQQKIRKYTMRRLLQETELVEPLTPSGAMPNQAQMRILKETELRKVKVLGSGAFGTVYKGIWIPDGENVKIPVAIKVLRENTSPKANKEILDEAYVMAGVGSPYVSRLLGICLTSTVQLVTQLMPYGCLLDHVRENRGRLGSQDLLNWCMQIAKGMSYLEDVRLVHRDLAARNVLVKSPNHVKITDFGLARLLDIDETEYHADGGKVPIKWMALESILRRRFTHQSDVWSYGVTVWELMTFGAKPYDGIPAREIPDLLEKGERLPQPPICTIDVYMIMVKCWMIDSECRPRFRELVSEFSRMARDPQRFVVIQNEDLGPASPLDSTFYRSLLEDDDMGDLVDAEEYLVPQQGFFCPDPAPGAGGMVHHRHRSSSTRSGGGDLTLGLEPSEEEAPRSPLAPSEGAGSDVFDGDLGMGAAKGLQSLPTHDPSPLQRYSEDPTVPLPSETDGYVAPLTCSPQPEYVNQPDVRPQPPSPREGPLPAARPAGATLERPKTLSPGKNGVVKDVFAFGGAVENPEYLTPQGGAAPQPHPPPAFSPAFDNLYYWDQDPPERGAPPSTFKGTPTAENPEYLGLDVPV
Experiment [7] addresses Histone deacetylase 1 (Homo sapiens, UniProt Q13547). The experiment can be described thus: Inhibition of HDAC1 (unknown origin).
In experiment [8] the target is Epidermal growth factor receptor (Homo sapiens, UniProt P00533, L858R/T790M). Description: Inhibition of EGFR L858R/T790M (unknown origin) by mobility shift assay.
Sequence of Epidermal growth factor receptor (Homo sapiens, UniProt P00533, L858R/T790M) (P00533 25-1210 T790M/L858R limits assumed): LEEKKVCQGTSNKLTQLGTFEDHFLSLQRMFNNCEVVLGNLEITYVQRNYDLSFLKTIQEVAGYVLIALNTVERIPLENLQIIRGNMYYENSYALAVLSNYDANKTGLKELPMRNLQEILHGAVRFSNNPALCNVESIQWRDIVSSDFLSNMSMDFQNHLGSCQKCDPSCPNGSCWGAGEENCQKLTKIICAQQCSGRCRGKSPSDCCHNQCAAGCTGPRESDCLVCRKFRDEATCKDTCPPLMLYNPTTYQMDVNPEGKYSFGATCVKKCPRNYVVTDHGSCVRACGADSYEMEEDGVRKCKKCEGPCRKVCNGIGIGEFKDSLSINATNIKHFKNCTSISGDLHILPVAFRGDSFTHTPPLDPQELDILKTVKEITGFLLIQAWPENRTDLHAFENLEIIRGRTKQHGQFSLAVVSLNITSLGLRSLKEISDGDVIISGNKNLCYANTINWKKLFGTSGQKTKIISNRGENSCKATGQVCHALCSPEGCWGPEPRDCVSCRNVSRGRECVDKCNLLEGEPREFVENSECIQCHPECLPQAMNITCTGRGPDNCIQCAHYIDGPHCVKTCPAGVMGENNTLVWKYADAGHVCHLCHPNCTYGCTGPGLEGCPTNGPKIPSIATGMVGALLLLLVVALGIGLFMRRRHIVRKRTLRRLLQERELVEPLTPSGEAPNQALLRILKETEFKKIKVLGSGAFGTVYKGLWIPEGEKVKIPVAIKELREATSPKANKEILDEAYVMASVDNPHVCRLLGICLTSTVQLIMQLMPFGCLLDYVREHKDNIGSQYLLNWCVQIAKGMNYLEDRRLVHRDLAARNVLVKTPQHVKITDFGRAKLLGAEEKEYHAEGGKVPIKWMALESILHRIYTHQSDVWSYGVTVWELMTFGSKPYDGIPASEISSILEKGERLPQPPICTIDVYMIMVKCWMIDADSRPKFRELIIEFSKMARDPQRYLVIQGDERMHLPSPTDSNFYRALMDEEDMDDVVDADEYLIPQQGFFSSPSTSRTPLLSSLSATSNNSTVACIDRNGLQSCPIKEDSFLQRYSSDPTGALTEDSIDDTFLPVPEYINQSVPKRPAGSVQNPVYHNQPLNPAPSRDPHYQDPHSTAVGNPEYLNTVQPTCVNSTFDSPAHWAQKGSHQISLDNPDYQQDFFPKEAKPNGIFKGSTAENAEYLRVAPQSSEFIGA
For experiment [9], the target named is T1, Epidermal growth factor receptor (Homo sapiens, UniProt P00533). Description: Inhibition of EGFR (unknown origin) by mobility shift assay.
In experiment [10] the target is Epidermal growth factor receptor (Homo sapiens, UniProt P00533, L858R). The experiment can be described thus: Inhibition of EGFR L858R (unknown origin) by mobility shift assay.
Sequence of Epidermal growth factor receptor (Homo sapiens, UniProt P00533, L858R) (P00533 25-1210 L858R limits assumed): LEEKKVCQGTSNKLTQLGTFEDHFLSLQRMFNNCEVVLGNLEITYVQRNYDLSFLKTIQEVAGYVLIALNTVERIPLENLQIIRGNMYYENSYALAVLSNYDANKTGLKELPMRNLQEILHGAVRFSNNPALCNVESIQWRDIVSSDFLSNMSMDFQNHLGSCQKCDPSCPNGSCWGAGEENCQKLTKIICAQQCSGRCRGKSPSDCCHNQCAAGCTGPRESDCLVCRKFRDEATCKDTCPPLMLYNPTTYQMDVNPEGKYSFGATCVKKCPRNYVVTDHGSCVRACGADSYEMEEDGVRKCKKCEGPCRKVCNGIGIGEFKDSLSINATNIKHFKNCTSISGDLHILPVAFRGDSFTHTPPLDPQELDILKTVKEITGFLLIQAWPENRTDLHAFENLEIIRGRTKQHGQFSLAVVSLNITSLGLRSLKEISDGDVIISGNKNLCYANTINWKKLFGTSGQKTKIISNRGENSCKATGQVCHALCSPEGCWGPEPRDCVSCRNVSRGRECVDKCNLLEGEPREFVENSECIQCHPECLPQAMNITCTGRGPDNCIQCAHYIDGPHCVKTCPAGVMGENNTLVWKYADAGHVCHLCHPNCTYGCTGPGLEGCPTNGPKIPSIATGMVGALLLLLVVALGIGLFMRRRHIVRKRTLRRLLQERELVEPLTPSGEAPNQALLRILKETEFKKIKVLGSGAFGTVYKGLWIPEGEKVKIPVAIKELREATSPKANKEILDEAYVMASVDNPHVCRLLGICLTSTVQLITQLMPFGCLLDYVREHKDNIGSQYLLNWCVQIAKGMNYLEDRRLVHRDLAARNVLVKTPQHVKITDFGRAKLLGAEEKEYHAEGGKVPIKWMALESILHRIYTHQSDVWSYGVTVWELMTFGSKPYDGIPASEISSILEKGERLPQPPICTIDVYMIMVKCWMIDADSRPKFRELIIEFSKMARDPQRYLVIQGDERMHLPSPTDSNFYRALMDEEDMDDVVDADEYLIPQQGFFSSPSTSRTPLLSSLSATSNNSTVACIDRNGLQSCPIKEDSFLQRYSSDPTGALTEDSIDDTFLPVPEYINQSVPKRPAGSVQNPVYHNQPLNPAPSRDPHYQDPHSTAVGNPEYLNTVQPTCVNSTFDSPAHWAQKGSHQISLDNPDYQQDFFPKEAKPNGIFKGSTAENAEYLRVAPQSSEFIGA
Experiment [11] relates to L02. The experiment can be described thus: cytotoxicity against human HL-7702 cells assessed as reduction of cell viability incubated for 72 hrs by MTT assay. The experiment is classed as ADME, cell-based. The following applies: L02, 72 h.
Experiment [12] has as its system FHC. The experiment can be described thus: Cytotoxicity against human FHC cells assessed as reduction of cell viability incubated for 72 hrs by MTT assay. Format: ADME, cell-based.
Experiment [13] has as its target Histone deacetylase (Homo sapiens) (UniProt Q13547+O15379+Q9UBN7+Q92769+Q9UQL6+Q8WUI4+Q9BY41+Q96DB2+P56524+Q9UKV0+Q969S8). Description: Inhibition of HDAC in human NCI-H1975 cells assessed as increase in histone H3 acetylation at 2.5 uM after 1 to 12 hrs by Western blot analysis. The experiment is classed as cell-based. The following applies: time lower 1.0 hrs, time upper […]. For orientation: A western blot detects proteins with antibodies after separation by electrophoresis.

Experiment [14] concerns the target T1, Epidermal growth factor receptor. The experiment can be described thus: Inhibition of EGFR in human NCI-H1975 cells assessed as reduction in EGFR phosphorylation at Tyr-1068 residues at 1 uM after 48 hrs by Western blot analysis. Format: cell-based. An outline of the steps: (§1)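 Cells were treated with compound for 48 h and lysed on ice for 30 min in RIPA buffer with protease and phosphatase inhibitors. Lysates were cleared at 14000 g, 4 °C, and protein quantified by BCA. Samples were boiled in loading buffer, run on 10–12% SDS-PAGE and transferred to PVDF. Membranes were blocked 2 h, incubated in primary antibody overnight at 4 °C, then in secondary antibody 2 h at room temperature.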

For experiment [15] the target is unchanged. The experiment can be described thus: Inhibition of EGFR in human NCI-H1975 cells assessed as reduction in EGFR phosphorylation at Tyr-1173 residues at 1 uM after 48 hrs by Western blot analysis. Format: cell-based. Summed up: as §1

Molecules are shown by their SMILES. pIC50: −log10 of the molar value. Activity calls are given as the source filed them. The calls are words filed in the database; no cut-off is given here.

Sequence of Histone deacetylase 1 (Q13547 whole entry): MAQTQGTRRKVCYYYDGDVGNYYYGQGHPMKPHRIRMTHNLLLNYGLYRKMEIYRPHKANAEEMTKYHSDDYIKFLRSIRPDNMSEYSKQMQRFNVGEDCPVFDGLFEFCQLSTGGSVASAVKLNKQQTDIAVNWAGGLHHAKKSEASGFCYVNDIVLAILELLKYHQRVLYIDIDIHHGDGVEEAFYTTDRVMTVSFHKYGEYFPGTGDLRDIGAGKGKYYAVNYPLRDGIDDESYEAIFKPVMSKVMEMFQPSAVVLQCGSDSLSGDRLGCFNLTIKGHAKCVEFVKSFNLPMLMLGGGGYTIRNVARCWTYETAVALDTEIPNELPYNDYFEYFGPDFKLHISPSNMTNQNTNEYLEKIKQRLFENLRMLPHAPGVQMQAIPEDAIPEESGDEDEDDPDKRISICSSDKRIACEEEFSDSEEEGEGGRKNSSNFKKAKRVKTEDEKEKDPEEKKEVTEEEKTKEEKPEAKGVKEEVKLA

For orientation: pIC50 means the negative decadic logarithm of the IC50, by convention in mol/L. For the compound `C=CC(=O)Nc1cc2c(Nc3ccc(OCc4cccc(F)c4)c(Cl)c3)ncnc2cc1OCc1cn(CCCC(=O)NO)nn1`, the pIC50 in experiment [1] was 4.92; in [2], 4.70; in experiment [3], 4.69; in experiment [4] it was below 4.30; in experiment [5], below 4.30; in experiment [6], 8.43. The pIC50 in [7] is below 6.00; in experiment [8], 7.82; in experiment [9] it was 8.74; in experiment [10] it was 8.54; in [11], below 4.60; in [12] it was below 4.60.

Take `C=CC(=O)Nc1cc2c(Nc3cccc(Cl)c3F)ncnc2cc1OCc1cn(CCCC(=O)NO)nn1`: the pIC50 in experiment [1] was 5.55; in [2], 4.77; in [3], below 4.30; in experiment [4], below 4.30; in experiment [5], below 4.30; in [6], 8.10. In addition, the figures for the pIC50 in experiment [7], in experiment [11] and in [12] were 7.47, below 4.60 and below 4.60, respectively.

`C=CC(=O)Nc1cc2c(Nc3ccc(OCc4cccc(F)c4)c(Cl)c3)ncnc2cc1OCc1cn(CCCCC(=O)NO)nn1`: the pIC50 in experiment [1] was 4.84; in experiment [2], 4.73; in [3], 4.80; in experiment [4], below 4.30; in experiment [5] it was below 4.30; in experiment [6] it was 8.42. For the same compound, the pIC50 is below 6.00 in experiment [7]; 7.85 in experiment [8]; 8.82 in [9]; 8.59 in [10]; below 4.60 in [11]; below 4.60 in experiment [12].

Regarding `C=CC(=O)Nc1cc2c(Nc3cccc(Cl)c3F)ncnc2cc1OCc1cn(CCC(=O)NO)nn1`, the pIC50 in [1] was 5.18; in [2] it was 4.83; in [3] it was below 4.30; in [4], below 4.30; in experiment [5] it was below 4.30; in [6], 7.89. Also, the pIC50 in [7] was 7.36; in experiment [8], 8.08; in experiment [9] it was 9.47; in experiment [10], 8.96; in experiment [11], below 4.60; in [12], below 4.60.

For the compound `C=CC(=O)Nc1cc2c(Nc3cccc(Cl)c3F)ncnc2cc1OCc1cn(CCCCC(=O)NO)nn1`, the pIC50 in experiment [1] was 5.38; in experiment [2] it was 4.81; in experiment [3] it was below 4.30; in experiment [4], below 4.30; in experiment [5], below 4.30; in experiment [6] it was 7.80. The pIC50 in experiment [7] is 6.88; in experiment [8] it was 7.77; in [9], 9.36; in [10], 8.92; in experiment [11], below 4.60; in experiment [12] it was below 4.60.

As to `C=CC(=O)Nc1cc2c(Nc3ccc(F)c(Cl)c3)ncnc2cc1OCc1cn(CCCCC(=O)NO)nn1`, the pIC50 in [1] was 5.60; in experiment [2], 4.82; in experiment [3], 4.70; in experiment [4], below 4.30; in experiment [5], below 4.30; in experiment [6], 8.14. Further, the pIC50 in experiment [7] was 6.53; in [8] it was 8.74; in [9] it was 9.46; in experiment [10] it was 9.06; in [11] it was below 4.60; in experiment [12], below 4.60.

With `C=CC(=O)Nc1cc2c(Nc3ccc(F)c(Cl)c3)ncnc2cc1OCc1cn(CCC(=O)NO)nn1`, the pIC50 is 5.35 in experiment [1]; 4.66 in [2]; below 4.30 in experiment [3]; below 4.30 in experiment [4]; below 4.30 in [5]; 8.27 in experiment [6]. Besides, the pIC50 in [7] is 7.03; in experiment [8], 8.64; in experiment [9] it was 9.48; in [10], 8.96; in experiment [11], below 4.60; in experiment [12], below 4.60.

Consider `C=CC(=O)Nc1cc2c(Nc3ccc(OCc4cccc(F)c4)c(Cl)c3)ncnc2cc1OCc1cn(CCC(=O)NO)nn1`, for which the pIC50 was 4.68 in experiment [1]; 4.79 in [2]; 4.61 in [3]; below 4.30 in [4]; below 4.30 in [5]; 8.43 in experiment [6]. Also, the pIC50 in experiment [7] is below 6.00; in experiment [8], 7.80; in experiment [9], 8.96; in experiment [10] it was 8.66; in [11], below 4.60; in experiment [12], below 4.60.

On to `COc1cc2ncnc(Nc3ccc(F)c(Cl)c3)c2cc1OCCCN1CCOCC1`, for which the inhibition result in experiment [13] was “Active”.

Turning to `O=C(CCCCCCC(=O)Nc1ccccc1)NO` [VORINOSTAT], the pIC50 in [3] was 5.67. Further, the inhibition entry in [14] and in [15] was “inactive” throughout.

Values taken from ChEMBL document CHEMBL4732162, “Design, synthesis and evaluation of novel ErbB/HDAC multitargeted inhibitors with selectivity in EGFR mutant cell lines” (Eur J Med Chem, 2021).
